Results: ChEMBL document CHEMBL1131343, “Nonpeptide cyclic cyanoguanidines as HIV-1 protease inhibitors: synthesis, structure-activity relationships, and X-ray crystal structure studies” (J Med Chem, 1998)

Key:
[1] = test system: Human immunodeficiency virus 1; experiment: The antiviral potency (IC90) was assessed by measuring their effect on the accumulation of viral RNA transcripts on HIV-1 RF infected MT-2 cells; assay type: functional; conditions: Human immunodeficiency virus 1, MT2
Procedure, shortened: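 HIV-1 RF infection of MT-2 cells; the read-out is viral RNA transcript accumulation measured 3 days after infection. IC90 is taken from this read-out.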

[2] = target: Human immunodeficiency virus type 1 protease (Human immunodeficiency virus 1, UniProt Q72874); experiment: Binding affinity for HIV-1 protease enzyme was measured by using fluorescent peptide substrate

N#CN=C1N(Cc2cccc(OCc3ccccc3)c2)[C@H](Cc2ccccc2)[C@H](O)[C@@H](O)[C@@H](Cc2ccccc2)N1Cc1cccc(OCc2ccccc2)c1 was tested, and the IC90 [1] was > 67300 nM and the Ki [2] was 1370 nM.

CC(C)CCN1C(=O)N(CCC(C)C)[C@H](Cc2ccccc2)[C@H](O)[C@@H](O)[C@H]1Cc1ccccc1 gave an IC90 [1] of 4300 nM.

N#CN=C1N(Cc2ccc(O)cc2)[C@H](Cc2ccccc2)[C@H](O)[C@@H](O)[C@@H](Cc2ccccc2)N1Cc1ccc(O)cc1 showed an IC90 [1] of 250 nM and a Ki [2] of 2.6 nM.

With CCCCN1C(=NC#N)N(CCCC)[C@H](Cc2ccccc2)[C@H](O)[C@@H](O)[C@H]1Cc1ccccc1 the IC90 [1] was 2600 nM and the Ki [2] was 2.7 nM.

With N#CN=C1N(Cc2cccc(C#N)c2)[C@H](Cc2ccccc2)[C@H](O)[C@@H](O)[C@@H](Cc2ccccc2)N1Cc1cccc(C#N)c1 the IC90 [1] was 3100 nM and the Ki [2] was 27 nM.

N#CN=C1N(Cc2ccc(N)cc2)[C@H](Cc2ccccc2)[C@H](O)[C@@H](O)[C@@H](Cc2ccccc2)N1Cc1ccc(N)cc1 gave an IC90 [1] of 2300 nM and a Ki [2] of 25 nM.

In the case of O=C1N(Cc2ccc(OCc3ccccc3)cc2)[C@H](Cc2ccccc2)[C@H](O)[C@@H](O)[C@@H](Cc2ccccc2)N1Cc1ccc(OCc2ccccc2)cc1, the IC90 [1] is reported as > 70000 nM and the Ki [2] is reported as 542 nM.

CC(C)=CCN1C(=O)N(CC=C(C)C)[C@H](Cc2ccccc2)[C@H](O)[C@@H](O)[C@H]1Cc1ccccc1 showed an IC90 [1] of 860 nM and a Ki [2] of 1.6 nM.

N#CN=C1N(CC2CCCCC2)[C@H](Cc2ccccc2)[C@H](O)[C@@H](O)[C@@H](Cc2ccccc2)N1CC1CCCCC1 was tested, and the IC90 [1] was 1100 nM and the Ki [2] was 5.7 nM.

N#Cc1cccc(CN2C(=O)N(Cc3cccc(C#N)c3)[C@H](Cc3ccccc3)[C@H](O)[C@@H](O)[C@H]2Cc2ccccc2)c1 gave an IC90 [1] of 2200 nM.

N#CN=C1N(Cc2cccc([N+](=O)[O-])c2)[C@H](Cc2ccccc2)[C@H](O)[C@@H](O)[C@@H](Cc2ccccc2)N1Cc1cccc([N+](=O)[O-])c1 gave an IC90 [1] of 17700 nM and a Ki [2] of 89 nM.

Compound N#CN=C1N(Cc2ccc(CO)cc2)[C@H](Cc2ccccc2)[C@H](O)[C@@H](O)[C@@H](Cc2ccccc2)N1Cc1ccc(CO)cc1 has an IC90 [1] of 3200 nM and a Ki [2] of 11 nM.

In the case of N#CN=C1N(CC2CCCC2)[C@H](Cc2ccccc2)[C@H](O)[C@@H](O)[C@@H](Cc2ccccc2)N1CC1CCCC1, the IC90 [1] is reported as 350 nM and the Ki [2] is reported as 1.5 nM.

Compound C=CCN1C(=NC#N)N(CC=C)[C@H](Cc2ccccc2)[C@H](O)[C@@H](O)[C@H]1Cc1ccccc1 has an IC90 [1] of 51000 nM and a Ki [2] of 37 nM.

In the case of N#CN=C1N(Cc2cccc(N)c2)[C@H](Cc2ccccc2)[C@H](O)[C@@H](O)[C@@H](Cc2ccccc2)N1Cc1cccc(N)c1, the IC90 [1] is reported as 500 nM and the Ki [2] is reported as 7.4 nM.

N#CN=C1N(Cc2cccc(O)c2)[C@H](Cc2ccccc2)[C@H](O)[C@@H](O)[C@@H](Cc2ccccc2)N1Cc1cccc(O)c1 was tested, and the IC90 [1] was 130 nM and the Ki [2] was 0.72 nM.

Compound Nc1ccc(CN2C(=O)N(Cc3ccc(N)cc3)[C@H](Cc3ccccc3)[C@H](O)[C@@H](O)[C@H]2Cc2ccccc2)cc1 has an IC90 [1] of 110 nM and a Ki [2] of 1.1 nM.

With NC(=O)NC1=N[C@H](Cc2ccccc2)[C@H](O)[C@@H](O)[C@@H](Cc2ccccc2)N1 the IC90 [1] was > 142000 nM and the Ki [2] was > 12500 nM.

With CC(C)CCN1C(=NC#N)N(CCC(C)C)[C@H](Cc2ccccc2)[C@H](O)[C@@H](O)[C@H]1Cc1ccccc1 the IC90 [1] was 1100 nM and the Ki [2] was 3.8 nM.

N#CN=C1N(Cc2ccc(C#N)cc2)[C@H](Cc2ccccc2)[C@H](O)[C@@H](O)[C@@H](Cc2ccccc2)N1Cc1ccc(C#N)cc1 showed an IC90 [1] of 7700 nM and a Ki [2] of 128 nM.

In the case of N#CN=C1N(Cc2cccc(CO)c2)[C@H](Cc2ccccc2)[C@H](O)[C@@H](O)[C@@H](Cc2ccccc2)N1Cc1cccc(CO)c1, the IC90 [1] is reported as 590 nM and the Ki [2] is reported as 1.7 nM.

N#CN=C1N(Cc2ccccc2)[C@H](Cc2ccccc2)[C@H](O)[C@@H](O)[C@@H](Cc2ccccc2)N1Cc1ccccc1 gave an IC90 [1] of 3800 nM and a Ki [2] of 20 nM.

Compound O=C1N(CC2CCCCC2)[C@H](Cc2ccccc2)[C@H](O)[C@@H](O)[C@@H](Cc2ccccc2)N1CC1CCCCC1 has an IC90 [1] of 96000 nM.

N#CN=C1N(Cc2ccc(OCc3ccccc3)cc2)[C@H](Cc2ccccc2)[C@H](O)[C@@H](O)[C@@H](Cc2ccccc2)N1Cc1ccc(OCc2ccccc2)cc1 gave an IC90 [1] of 67300 nM and a Ki [2] of 900 nM.

In the case of N#CN=C1N(Cc2ccc3ccccc3c2)[C@H](Cc2ccccc2)[C@H](O)[C@@H](O)[C@@H](Cc2ccccc2)N1Cc1ccc2ccccc2c1, the IC90 [1] is reported as > 79000 nM and the Ki [2] is reported as 22 nM.

O=C1N(Cc2ccc3ccccc3c2)[C@H](Cc2ccccc2)[C@H](O)[C@@H](O)[C@@H](Cc2ccccc2)N1Cc1ccc2ccccc2c1 was tested, and the IC90 [1] was 3900 nM and the Ki [2] was 0.31 nM.

Work on O=C1N[C@H](Cc2ccccc2)[C@H](O)[C@@H](O)[C@@H](Cc2ccccc2)N1 yielded a Ki [2] of 267 nM.

Work on CC(C)=CCN1C(=NC#N)N(CC=C(C)C)[C@H](Cc2ccccc2)[C@H](O)[C@@H](O)[C@H]1Cc1ccccc1 yielded an IC90 [1] of 4700 nM and a Ki [2] of 30 nM.

O=C1N(Cc2cccc(OCc3ccccc3)c2)[C@H](Cc2ccccc2)[C@H](O)[C@@H](O)[C@@H](Cc2ccccc2)N1Cc1cccc(OCc2ccccc2)c1 was tested, and the IC90 [1] was > 70000 nM and the Ki [2] was 340 nM.

Compound CCCN1C(=NC#N)N(CCC)[C@H](Cc2ccccc2)[C@H](O)[C@@H](O)[C@H]1Cc1ccccc1 has an IC90 [1] of 7400 nM and a Ki [2] of 14 nM.

In the case of O=C1N(Cc2ccc(O)cc2)[C@H](Cc2ccccc2)[C@H](O)[C@@H](O)[C@@H](Cc2ccccc2)N1Cc1ccc(O)cc1, the IC90 [1] is reported as 32 nM.

With N#CN=C1N(Cc2ccc([N+](=O)[O-])cc2)[C@H](Cc2ccccc2)[C@H](O)[C@@H](O)[C@@H](Cc2ccccc2)N1Cc1ccc([N+](=O)[O-])cc1 the IC90 [1] was 19300 nM and the Ki [2] was 67 nM.

For N#Cc1ccc(CN2C(=O)N(Cc3ccc(C#N)cc3)[C@H](Cc3ccccc3)[C@H](O)[C@@H](O)[C@H]2Cc2ccccc2)cc1, the IC90 [1] was 5800 nM and the Ki [2] was 52 nM.

For N#CN=C1N(CC2CC2)[C@H](Cc2ccccc2)[C@H](O)[C@@H](O)[C@@H](Cc2ccccc2)N1CC1CC1, the IC90 [1] was 5000 nM and the Ki [2] was 22 nM.

In the case of N#CN=C1N(CC2CCC2)[C@H](Cc2ccccc2)[C@H](O)[C@@H](O)[C@@H](Cc2ccccc2)N1CC1CCC1, the IC90 [1] is reported as 840 nM and the Ki [2] is reported as 2 nM.

With O=C1N(Cc2ccc([N+](=O)[O-])cc2)[C@H](Cc2ccccc2)[C@H](O)[C@@H](O)[C@@H](Cc2ccccc2)N1Cc1ccc([N+](=O)[O-])cc1 the IC90 [1] was 8400 nM and the Ki [2] was 32 nM.

For O=C1N(Cc2ccc(CO)cc2)[C@H](Cc2ccccc2)[C@H](O)[C@@H](O)[C@@H](Cc2ccccc2)N1Cc1ccc(CO)cc1 [DMP-323], the IC90 [1] was 57 nM.

Work on Nc1cccc(CN2C(=O)N(Cc3cccc(N)c3)[C@H](Cc3ccccc3)[C@H](O)[C@@H](O)[C@H]2Cc2ccccc2)c1 [MOZENAVIR] yielded an IC90 [1] of 130 nM and a Ki [2] of 0.28 nM.
